Screening results: PubChem BioAssay, Broad Institute
Only some compounds are listed: those with a hit (about 4.4% of all), similar ones and a draw of the others.
HSF-1 act: increases HSF-1 driven luciferase reporter signal; NIH3T3-HGL HSF-1 luciferase reporter, MG132, 8 h; 100% = twice DMSO control signal; activation, % at 9 µM; AID 504408; 300,000 tested, 1.7% active;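 active = mean replicate activation of at least 50% with a set share of replicates each reaching 50%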;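 also: 0% = median of the neutral control wells and 100% = twice that signal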
HSF1 inh: HSF1 inhibition; NIH3T3-HGL HSE-luciferase, MG132-induced, luminescence 8 h; hits give low values; activity change, negative = inhibition, % at 7.5 µM (by protocol); 300,000 tested, 0.77% active;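 active = more than half of replicate wells show activity change below -50%, luminescence cut by over half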;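 also: luciferase reports HSF-1 transcriptional activity via heat shock element; 0% = median of DMSO wells and -100% = zero luminescence signal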
Calb FLC: C. albicans growth modulation with fluconazole; C. albicans CaCi-2 + fluconazole, Alamar Blue growth, 48 h; 300,000 tested, 0.57% active; growth inhibition, % (no concentration beside the values); AID 1979;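 active = growth inhibition above about 58% in most replicates, limit read from the data, passing the limit was not always enough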;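 also: all wells also contain fluconazole at 8 µg/ml as a sub-toxic cotreatment; 0% = median of DMSO wells and 100% = median of geldanamycin control wells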
T cruzi repl: T. cruzi replication inhibition | inhibition, % (no concentration beside the values) | AID 1885 | T. cruzi beta-gal in NIH3T3, luminescence, 90 h | 300,000 tested, 1.4% active;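 active = mean inhibition across valid replicates above about 55%, limit read from the data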;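 also: signal also drops with host cell toxicity which is not excluded here; 0% = plate median of DMSO wells and 100% = zero luminescence signal; higher percent means less beta-gal luminescence so fewer parasites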
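System: NIH/3T3 fibroblasts plus reporter T. cruzi. Medium: DMEM plus 2% FBS. Probe or stimulus: 5000 reporter trypomastigotes per well. Compound: single 50 nL compound addition per well in DMSO. Incubation: co-culture of at least 90 h after 3 h attachment. Detection: GalScreen β-gal luminescence, detergent lysis, 60 min. Evaluation: parasite load inhibition, %.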
HIF act: HIF pathway transcriptional activation | activation, % at 7.5 µM (by protocol) | AID 1910 | 300,000 tested, 0.32% active | U2OS HRE-luciferase reporter, luminescence; normalized: DMSO 0%, desferrioxamine 100%;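 active = mean activation of at least 10% of the iron chelator positive control signal, with at least half of replicates also reaching 10%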
An asterisk follows results filed as active; ? = inconclusive; / = no result given.

SMILES	HSF-1 act	HSF1 inh	Calb FLC	T cruzi repl	HIF act
COc1ccccc1N(C(=O)c1ccco1)C(C(=O)NC1CCCCC1)c1cc(OC)c(OC)c(OC)c1 (stereo not given)	-6.7	1.8	0.7	-0.6	-0.5
COc1cc(OC)c(OC)cc1/C=N/NC(=S)NCCN1CCOCC1	-1.3	-4.0	-7.2	-4.5	-0.3
Cc1ccc(C(=O)Cn2c(C(=O)/C=C/c3ccccc3)nc3ccccc32)cc1	185.7*	166.0	3.3	15.2	-1.1
Cc1cc(=O)oc2ccc(OCc3ccccc3)cc12	4.5	-2.1	3.0	-16.7	-30.1
Cc1ccc(S(=O)(=O)N(C)C)cc1NC(=O)COC(=O)COc1ccccc1[N+](=O)[O-]	-2.2	-0.6	-10.9	-15.3	-1.0
CCn1c(/C=C/N(C)c2ccccc2)[n+](CC)c2ccc(Cl)cc21	-6.9	-1.6	24.9	76.6*	0.1
O=C(Nc1ccc2nc3ccccc3nc2c1)c1ccccc1	81.4*	40.2	-1.2	-5.3	1.1
COCCN1C(=O)C(O)=C(C(=O)c2ccco2)C1c1cccc(Oc2ccccc2)c1 (stereo not given)	16.4	7.5	99.5*	-1.3	0.0
Cc1nc(C(=O)NNC(=O)c2ccccc2Cl)c(C(F)(F)F)o1	-14.9	-4.4	-0.6	2.9	-0.5
Cc1nn(C)c(C(=O)Nc2ccn(Cc3c(F)c(F)cc(F)c3F)n2)c1[N+](=O)[O-]	-7.6	3.4	1.0	-0.9	-0.3
CSc1nnc(NC(=O)c2nc(S(=O)(=O)Cc3cccc(C)c3)ncc2Cl)s1	-62.8	?	5.6	-6.7	-3.9
CC1CCc2sc(C(=O)N(C)CC(=O)Nc3ccc(N4CCOCC4)cc3)cc2C1 (stereo not given)	3.1	5.7	5.5	-3.5	-0.3
N/C(=N\OC(=O)c1ccc(Cl)c(Cl)c1)c1cccnc1	37.1	19.8	1.9	6.1	1.1
COC(=O)c1ccc2c(=O)n(-c3ccccc3F)c(=S)[nH]c2c1	19.5	7.7	-2.5	-27.5	-0.9
O=C(NCCc1cnc[nH]1)c1ccc(-c2ccccc2)cc1	10.3	2.5	5.5	60.4*	1.4
Cc1ccc(C(=O)N2CCC(n3nccc3NC(=O)C3CCOC3)CC2)cc1 (stereo not given)	5.1	-1.1	-4.0	3.7	-0.2
CCOc1ccc(NC(=O)c2c(NC(=O)CNCCN3CCOCC3)sc3c2CCC3)cc1	11.0	-6.9	-3.0	61.0*	-0.5
O=C(COC(=O)c1n[nH]c2ccccc12)NC(=O)NC1CCCCC1	52.3*	24.2	-3.9	3.9	-0.5
CCOC(=O)C1=C(c2ccccc2)NC(=O)NC1c1ccsc1 (stereo not given)	-61.4	-51.4*	20.9	-21.2	-11.5
Cn1c(=O)c2ccccc2n(Cc2ccccc2Cl)c1=O	-57.9	-45.8	15.6	-2.8	0.6
COc1ccc(-c2csc(NC(=O)CSc3nnnn3C)n2)cc1OC	-15.7	-2.1	1.0	-1.9	2.5
CC(C)c1onc(C(=O)Nc2cccc(O)c2)c1[N+](=O)[O-]	20.6	5.9	6.0	-10.2	0.5
COc1cccc(CN(C)CC(=O)Nc2cccc3ccccc23)c1	11.0	-1.9	6.2	-0.2	0.3
O=C(NCCCn1ccnc1)C(=O)NCC(c1cccnc1)N1CCN(c2ccc(F)cc2)CC1 (stereo not given)	-11.5	0.6	10.1	40.0	-0.1
Cc1sc(NC(=O)c2ccc(Br)s2)c(C(N)=O)c1C	61.3*	38.2	66.0	13.5	1.9
SMILES	HSF-1 act	HSF1 inh	Calb FLC	T cruzi repl	HIF act
O=C(Nc1ccncc1)c1cc(S(=O)(=O)N2CCN(c3ccccc3)CC2)ccc1Cl	5.0	-0.7	-12.0	61.2*	-0.9
Cc1cc(C)c2c3c(sc2n1)C(c1cccc(F)c1)C(C#N)=C(N)O3 (stereo not given)	1.8	-5.1	0.0	71.9*	0.4
Cc1ccc2c(CC(=O)Nc3sccc3C(N)=O)coc2c1	83.7*	54.7	7.7	-9.4	3.8
O=[N+]([O-])C(/C=C(\Cl)[N+](=O)[O-])=C(N1CCCCC1)N1CCCCC1	-7.1	-4.4	-2.7	60.7*	-0.1
CCn1ncc(C(=O)Nc2cccc(Cl)c2)c1C	62.0*	22.7	-36.9	-17.4	2.1
CC(C)[C@H](NC(=O)OC(C)(C)C)C(=O)NCC1CCC(C(=O)N[C@@H](Cc2ccccc2)C(=O)O)CC1 (stereo not given in full)	-66.6	-59.3*	7.7	-11.7	-2.2
